Data reported in ChEMBL document CHEMBL3739286, “Betulinic acid derived hydroxamates and betulin derived carbamates are interesting scaffolds for the synthesis of novel cytotoxic compounds” (Eur J Med Chem, 2015).

Key:
MCF7 = assay: Cytotoxicity against human MCF7 cells after 96 hrs by SRB assay; type: functional, cell-based
How it was run: (§1)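 Photometric sulforhodamine B read-out of antiproliferative effect after 96 h of continuous treatment; EC₅₀ values in µM, averaged from three independent experiments each run in triplicate; the assay cut-off is EC₅₀ > 30 µM. Human tumour lines are tested alongside nonmalignant mouse NIH 3T3 fibroblasts.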

A2780 = assay: Cytotoxicity against human A2780 cells after 96 hrs by SRB assay; type: functional, cell-based; how it was run: as §1
[1] = Cytotoxicity against human 518A2 cells after 96 hrs by SRB assay; type: functional, cell-based; how it was run: as §1
[2] = Cytotoxicity against mouse NIH/3T3 cells after 96 hrs by SRB assay; type: cell-based, NIH3T3; how it was run: as §1
A549 = assay: Cytotoxicity against human A549 cells after 96 hrs by SRB assay; type: functional, cell-based; how it was run: as §1
HeLa = assay: Cytotoxicity against human HeLa cells after 96 hrs by SRB assay; type: functional, cell-based; how it was run: as §1
HT-29 = assay: Cytotoxicity against human HT-29 cells after 96 hrs by SRB assay; type: functional, cell-based; conditions: HT-29, 96 h; how it was run: as §1
[3] = Homo sapiens, MCF7, 96 h, read-out: EC50
[4] = Homo sapiens, A2780, 96 h, read-out: EC50
[5] = Homo sapiens, 518A2, 96 h, read-out: EC50
[6] = Mus musculus, NIH3T3, 96 h, read-out: EC50
[7] = Homo sapiens, A549, 96 h, read-out: EC50

Row | SMILES | EC50 (MCF7; [3]) [µM] | EC50 (A2780; [4]) [µM] | EC50 [1, 5] [µM] | EC50 [2, 6] [µM] | EC50 (A549; [7]) [µM] | EC50 (HeLa) [µM] | EC50 (HT-29) [µM] | EC50 (MCF7; mcf7) | EC50 (A2780; a2780) | EC50 ([1]; 518a2) | EC50 ([2]; nih3t3) | EC50 (A549; a549)
1 | C=C(C)[C@@H]1CC[C@]2(CO)CC[C@]3(C)[C@H](CC[C@@H]4[C@@]5(C)CC[C@H](OC(C)=O)C(C)(C)[C@@H]5CC[C@]43C)[C@@H]12 | 11.2 | 11 | 15.2 | > 30 | 14 |  |  |  |  |  |  | 
2 | C=C(C)[C@@H]1CC[C@]2(C(=O)O)CC[C@]3(C)[C@H](CC[C@@H]4[C@@]5(C)CC[C@H](OC(C)=O)C(C)(C)[C@@H]5CC[C@]43C)[C@@H]12 | 11 | 18.3 | 4.5 | > 30 | 6.2 |  |  |  |  |  |  | 
3 | C=C(C)[C@@H]1CC[C@]2(C(=O)NCc3ccccc3)CC[C@]3(C)[C@H](CC[C@@H]4[C@@]5(C)CC[C@H](O)C(C)(C)[C@@H]5CC[C@]43C)[C@@H]12 | 18 | 11.8 | > 30 | 11.1 | > 30 | > 30 |  |  |  |  |  | 
4 | C=C(C)[C@@H]1CC[C@]2(C(=O)NO)CC[C@]3(C)[C@H](CC[C@@H]4[C@@]5(C)CC[C@H](OC(C)=O)C(C)(C)[C@@H]5CC[C@]43C)[C@@H]12 | 1.4 | 1.3 | 1.6 | 1.1 | 1.3 |  |  |  |  |  |  | 
5 | C=C(C)[C@@H]1CC[C@]2(COC(=O)NCCCCCC)CC[C@]3(C)[C@H](CC[C@@H]4[C@@]5(C)CC[C@H](O)C(C)(C)[C@@H]5CC[C@]43C)[C@@H]12 | > 30 | 7.7 | 5.5 | > 30 | 12.7 | 7.4 | > 30 |  |  |  |  | 
6 | C=C(C)[C@@H]1CC[C@]2(C(=O)NO)CC[C@]3(C)[C@H](CC[C@@H]4[C@@]5(C)CC[C@H](O)C(C)(C)[C@@H]5CC[C@]43C)[C@@H]12 | 3.9 | 3.7 | 2.4 | 2 | 5.3 |  |  |  |  |  |  | 
7 | C=C(C)[C@@H]1CC[C@]2(COC(=O)NCCCC)CC[C@]3(C)[C@H](CC[C@@H]4[C@@]5(C)CC[C@H](O)C(C)(C)[C@@H]5CC[C@]43C)[C@@H]12 | 12.5 | 7 | 8 | 5.7 | 8.6 | 10.1 | 7.5 |  |  |  |  | 
8 | C=C(C)[C@@H]1CC[C@]2(COC(=O)Nc3ccccc3)CC[C@]3(C)[C@H](CC[C@@H]4[C@@]5(C)CC[C@H](O)C(C)(C)[C@@H]5CC[C@]43C)[C@@H]12 | 24.6 | 7.2 | 23.9 | 14.3 | > 30 | 11.5 | 16.3 |  |  |  |  | 
9 | C=C(C)[C@@H]1CC[C@]2(C(=O)N(C)OC)CC[C@]3(C)[C@H](CC[C@@H]4[C@@]5(C)CCC(=O)C(C)(C)[C@@H]5CC[C@]43C)[C@@H]12 | 18.7 | 20.7 | > 30 | 26.7 | 14.5 |  |  |  |  |  |  | 
10 | C=C(C)[C@@H]1CC[C@]2(C(=O)N(C)OC)CC[C@]3(C)[C@H](CC[C@@H]4[C@@]5(C)CC[C@H](OC(C)=O)C(C)(C)[C@@H]5CC[C@]43C)[C@@H]12 | 16.4 | 19.3 | 17.5 | 17.4 | 20.1 |  |  |  |  |  |  | 
11 | C=CCONC(=O)[C@]12CC[C@@H](C(=C)C)[C@@H]1[C@H]1CC[C@@H]3[C@@]4(C)CC[C@H](O)C(C)(C)[C@@H]4CC[C@@]3(C)[C@]1(C)CC2 | 8.6 | 7.3 | 6.7 | 6.1 | 4.1 |  |  |  |  |  |  | 
12 | C=CCONC(=O)[C@]12CC[C@@H](C(=C)C)[C@@H]1[C@H]1CC[C@@H]3[C@@]4(C)CCC(=O)C(C)(C)[C@@H]4CC[C@@]3(C)[C@]1(C)CC2 | 18.4 | 19.7 | 22.4 | 19.7 | 25 |  |  |  |  |  |  | 
13 | C=C(C)[C@@H]1CC[C@]2(C(=O)N(C)O)CC[C@]3(C)[C@H](CC[C@@H]4[C@@]5(C)CCC(=O)C(C)(C)[C@@H]5CC[C@]43C)[C@@H]12 | 10.2 | 3 | 6.3 | 5 | 6 |  |  |  |  |  |  | 
14 | C=C(C)[C@@H]1CC[C@]2(C(=O)N(C)OC)CC[C@]3(C)[C@H](CC[C@@H]4[C@@]5(C)CC[C@H](O)C(C)(C)[C@@H]5CC[C@]43C)[C@@H]12 | 10.2 | 7.6 | 7.3 | 7.7 | 19 |  |  |  |  |  |  | 
15 | C=CCONC(=O)[C@]12CC[C@@H](C(=C)C)[C@@H]1[C@H]1CC[C@@H]3[C@@]4(C)CC[C@H](OC(C)=O)C(C)(C)[C@@H]4CC[C@@]3(C)[C@]1(C)CC2 | 12.2 | 5.9 | 7.6 | > 30 | 6.6 |  |  |  |  |  |  | 
16 | C=C(C)[C@@H]1CC[C@]2(C(=O)N(C)O)CC[C@]3(C)[C@H](CC[C@@H]4[C@@]5(C)CC[C@H](O)C(C)(C)[C@@H]5CC[C@]43C)[C@@H]12 |  |  |  |  |  |  |  | ND(Insoluble) | ND(Insoluble) | ND(Insoluble) | ND(Insoluble) | ND(Insoluble)
17 | C=C(C)[C@@H]1CC[C@]2(C(=O)NOC)CC[C@]3(C)[C@H](CC[C@@H]4[C@@]5(C)CC[C@H](OC(C)=O)C(C)(C)[C@@H]5CC[C@]43C)[C@@H]12 | 13.5 | 8.9 | 8 | 9.5 | 11.7 |  |  |  |  |  |  | 
18 | C=C(C)[C@@H]1CC[C@]2(C(=O)N(C)O)CC[C@]3(C)[C@H](CC[C@@H]4[C@@]5(C)CC[C@H](OC(C)=O)C(C)(C)[C@@H]5CC[C@]43C)[C@@H]12 | 2.3 | 2 | 3.5 | 2.9 | 4.3 |  |  |  |  |  |  | 
19 | C=C(C)[C@@H]1CC[C@]2(C(=O)NOC)CC[C@]3(C)[C@H](CC[C@@H]4[C@@]5(C)CC[C@H](O)C(C)(C)[C@@H]5CC[C@]43C)[C@@H]12 | 21.9 | 12.3 | 5.8 | 15.2 | 6.9 |  |  |  |  |  |  | 
20 | C=C(C)[C@@H]1CC[C@]2(C(=O)NOC)CC[C@]3(C)[C@H](CC[C@@H]4[C@@]5(C)CCC(=O)C(C)(C)[C@@H]5CC[C@]43C)[C@@H]12 | 13.8 | 12 | 17.2 | 12.7 | 6.1 |  |  |  |  |  |  | 
21 | C=C(C)[C@@H]1CC[C@]2(COC(C)=O)CC[C@]3(C)[C@H](CC[C@@H]4[C@@]5(C)CC[C@H](OC(C)=O)C(C)(C)[C@@H]5CC[C@]43C)[C@@H]12 [BETULIN DIACETATE] | > 30 | > 30 | > 30 | > 30 | > 30 |  |  |  |  |  |  | 
22 | C=C(C)[C@@H]1CC[C@]2(C(=O)O)CC[C@]3(C)[C@H](CC[C@@H]4[C@@]5(C)CC[C@H](O)C(C)(C)[C@@H]5CC[C@]43C)[C@@H]12 [BETULINIC ACID] | 10.2 | 8.8 | 9.4 | 16.1 | 17.1 |  |  |  |  |  |  | 
23 | C=C(C)[C@@H]1CC[C@]2(CO)CC[C@]3(C)[C@H](CC[C@@H]4[C@@]5(C)CC[C@H](O)C(C)(C)[C@@H]5CC[C@]43C)[C@@H]12 [BETULIN] | > 30 | > 30 | > 30 | > 30 | > 30 |  |  |  |  |  |  | 
24 | C=C(C)[C@@H]1CC[C@]2(C(=O)O)CC[C@]3(C)[C@H](CC[C@@H]4[C@@]5(C)CCC(=O)C(C)(C)[C@@H]5CC[C@]43C)[C@@H]12 [BETUNOLIC ACID] | 25.9 | 20.4 | 29 | 13.1 | 25.9 |  |  |  |  |  |  | 
